Screening results deposited in PubChem BioAssay by Broad Institute.
FN deposit inh – inhibitors of fibronectin matrix deposition, primary screen, AH1F cells, Alexa488-fibronectin fluorescence, plate reader | AH1F fibroblasts, overnight | inhibition, % at 12.6 µM | hit rate 0.086% among 350,000;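 active = mean inhibition across replicates of 30% or more, regardless of how many single replicates reach that level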;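 also: positive control wells lacked labelled fibronectin entirely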
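Material – AH1F fibroblast monolayer, labelled fibronectin deposition · Reagent – labelled fibronectin 24 nM · Timing – 1 h adhesion, overnight exposure · Measured by – fluorescence at 485 nm excitation, 525 nm emission · Read-out – inhibition of fibronectin deposition signal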
ERp5 inh – inhibitors of ERp5-driven insulin aggregation, primary screen, biochemical, turbidity, absorbance 650 nm, single point; Protein disulfide-isomerase A6 (Homo sapiens), Q15084; hit rate 0.05% among 350,000; 90 min; AID 651711, 2012; inhibition, % at 9.99 µM;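 active = mean replicate inhibition above about 25%, with every replicate also reaching it, limit read from the data, passing the limit was not always enough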
Target sequence (Q15084 whole entry, looked up): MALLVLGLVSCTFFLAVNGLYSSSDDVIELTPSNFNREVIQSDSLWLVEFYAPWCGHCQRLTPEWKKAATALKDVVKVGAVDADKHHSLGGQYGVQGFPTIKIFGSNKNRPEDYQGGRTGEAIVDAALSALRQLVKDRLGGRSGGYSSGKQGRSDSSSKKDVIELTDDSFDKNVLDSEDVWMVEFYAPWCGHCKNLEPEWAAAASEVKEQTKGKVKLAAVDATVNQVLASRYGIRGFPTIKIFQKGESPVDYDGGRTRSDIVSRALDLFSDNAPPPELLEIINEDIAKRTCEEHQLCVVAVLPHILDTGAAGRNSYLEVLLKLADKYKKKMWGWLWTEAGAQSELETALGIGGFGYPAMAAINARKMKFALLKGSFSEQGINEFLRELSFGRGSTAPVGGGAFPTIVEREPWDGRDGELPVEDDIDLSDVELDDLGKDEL
AF4-AF9 inh – inhibitors of AF4 peptide binding to AF9, primary screen, biochemical, AlphaScreen, biotin-AF4 peptide, FLAG-AF9, single point. Protein AF-9 (Homo sapiens), P42568. inhibition, % at 10 µM. hit rate 0.47% among 350,000;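 active = every replicate reaching a set inhibition limit, whatever the replicate mean, cut at about 25% in these data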;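 also: 0% = plate neutral control median and 100% = total signal loss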
FGF22 binding – binders of human FGF22 protein, primary screen, FGF22 synaptogenesis inhibitor project, biophysical, thermal shift, single point; activity (Tm shift, normalised), % at 9.99 µM; AID 651658, 2012; hit rate 1.5% among 340,000; recombinant FGF22 thermal shift, SYPRO orange fluorescence; percent of sucrose octasulfate shift, DMSO zero; Fibroblast growth factor 22 (Homo sapiens), Q9HCT0;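 active = mean Tm shift, scaled 0 neutral to 100 positive control, at about 1.3% or above, every replicate too, limit read from the data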
Target sequence (Q9HCT0 whole entry, looked up): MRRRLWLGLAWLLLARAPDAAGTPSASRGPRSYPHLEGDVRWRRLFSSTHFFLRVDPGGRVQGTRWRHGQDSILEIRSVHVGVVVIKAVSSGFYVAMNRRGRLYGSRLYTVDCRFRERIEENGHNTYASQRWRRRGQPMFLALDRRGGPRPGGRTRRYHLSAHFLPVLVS
PDI turbidity – inhibitors of human PDI, primary screen, biochemical, turbidity, single point, plate reader | Protein disulfide-isomerase (Homo sapiens), P07237 | PDI insulin aggregation turbidity, A650, 90 min | inhibition, % at 10 µM | hit rate 0.052% among 350,000;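 active = mean inhibition across replicates of 30% or more, whatever share of single replicates reach that level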
ARNT TACC3 PPI – disruptors of ARNT/TACC3 protein interaction, primary screen, biochemical, AlphaScreen, single concentration; Transforming acidic coiled-coil-containing protein 3 (Homo sapiens), Q9Y6A5; hit rate 0.66% among 390,000; inhibition, % at 9.99 µM; AlphaScreen His-ARNT PAS-B/GST-TACC3 binding, luminescence; TACC3 fragment carries E629A point mutation; AID 623870, 2012;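 active = mean inhibition of replicates at least 50% and at least half of replicates each reaching 50%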;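 also: 0% = complete ARNT plus TACC3 wells and 100% = ARNT alone without TACC3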
Numbers without * were called inactive; ! = repeats disagree. This is a sample that favours compounds with a hit; in the whole collection about 2.1% have one here.

What do the screens show for `COc1cccc(C(=O)Nc2ccc3c(c2)C(=O)N(C)C[C@@H](OC)[C@@H](C)CN[C@@H](C)CO3)c1`?
FN deposit inh: -2; ERp5 inh: 5; AF4-AF9 inh: -5; FGF22 binding: -1; ARNT TACC3 PPI: 6

How did COc1ccc(S(=O)(=O)Nc2ccc3c(c2)C(=O)N([C@@H](C)CO)C[C@H](C)[C@H](CN(C)C(=O)CCC(F)(F)F)OCCCC[C@@H](C)O3)cc1 do in these assays?
ERp5 inh: 0; AF4-AF9 inh: 0; FGF22 binding: -1; ARNT TACC3 PPI: -8

How did O=C(N/N=C/c1ccc(N2CCCC2)c([N+](=O)[O-])c1)c1cccnc1 do in these assays?
FN deposit inh: 31*; ERp5 inh: 0; AF4-AF9 inh: -1; FGF22 binding: 0; PDI turbidity: 1; ARNT TACC3 PPI: 7

How did CN(C)C(=O)C[C@H]1C[C@H]2c3cc(NS(C)(=O)=O)ccc3O[C@H]2[C@H](CO)O1 do in these assays?
FN deposit inh: 12; ERp5 inh: 68*; AF4-AF9 inh: 0; FGF22 binding: 0; ARNT TACC3 PPI: -2

What do the screens show for `O=C(COC(=O)c1ccccc1C(=O)c1ccc(Cl)cc1)NC(c1ccccc1)c1ccccc1`?
FN deposit inh: 14; ERp5 inh: -5; AF4-AF9 inh: 1; FGF22 binding: 43*; PDI turbidity: -10

How did Cc1cccn2c(=O)c(C=NCCO)c(Nc3ccc(Cl)cc3)nc12 do in these assays?
FN deposit inh: 7; ERp5 inh: -3; AF4-AF9 inh: -1; FGF22 binding: 44*

What do the screens show for `COc1ccc(CNC(=O)C[C@H]2CC[C@H](NC(=O)c3ccc4c(c3)OCO4)[C@H](CO)O2)cc1`?
FN deposit inh: -7; ERp5 inh: 0; AF4-AF9 inh: -1; FGF22 binding: 0; ARNT TACC3 PPI: -10

How did CCN1CCN(c2cc(C)c3cc(NC(=S)N(CC)CC)ccc3n2)CC1 do in these assays?
FN deposit inh: 3; ERp5 inh: 7; AF4-AF9 inh: 25*; FGF22 binding: 0; PDI turbidity: 8; ARNT TACC3 PPI: 22

Results for CCc1nnc(NS(=O)(=O)c2ccc(NC(=O)C(c3ccccc3)c3ccccc3)cc2)s1 ?
FN deposit inh: -2; ERp5 inh: 4; AF4-AF9 inh: -1; FGF22 binding: 1.5*; PDI turbidity: 8; ARNT TACC3 PPI: -14

Results for O=[N+]([O-])c1cnc(Nc2ccccc2)nc1Nc1ccccc1 ?
FN deposit inh: 3; ERp5 inh: -3; AF4-AF9 inh: -1; FGF22 binding: 0; PDI turbidity: -2; ARNT TACC3 PPI: 12

What do the screens show for `N=c1c2c(n(Cc3ccc(Cl)c(Cl)c3)c3c1CCC3)CCCC2`?
PDI turbidity: -1; ARNT TACC3 PPI: 3

Results for CCCCN(CCCC)Cc1ccc(C(=O)NN)o1 ?
FN deposit inh: -3; ERp5 inh: 1; AF4-AF9 inh: 1; FGF22 binding: 44*; PDI turbidity: 0; ARNT TACC3 PPI: 14

How did C[C@H](CO)N1C[C@H](C)[C@H](CN(C)S(=O)(=O)c2ccc(-c3ccccc3)cc2)OCc2cn(nn2)CCCC1=O do in these assays?
FN deposit inh: -2; ERp5 inh: -3; AF4-AF9 inh: 2; FGF22 binding: 0; ARNT TACC3 PPI: 13

Results for O=S(=O)(Nn1cnnc1)c1ccc2ccccc2c1 ?
FN deposit inh: -6; ERp5 inh: -4; AF4-AF9 inh: -1; FGF22 binding: 43*; PDI turbidity: -14; ARNT TACC3 PPI: -13

How did CN(C)C1CCN(Cc2cc(COCc3ccccc3)c3cccnc3c2O)C1 (centres undefined) do in these assays?
PDI turbidity: 3; ARNT TACC3 PPI: 75*

How did Cn1c(-c2ccccc2)c[n+]2c1-c1ccccc1C2 do in these assays?
FN deposit inh: -10; ERp5 inh: -3; AF4-AF9 inh: -2; FGF22 binding: 45*; PDI turbidity: -14; ARNT TACC3 PPI: -10

How did CC(C)OC(=O)N(C)C[C@H]1OCc2ccccc2-c2c(n(C)c3ccccc23)C(=O)N([C@H](C)CO)C[C@H]1C do in these assays?
FN deposit inh: -2; ERp5 inh: -6; AF4-AF9 inh: 0; FGF22 binding: 0; ARNT TACC3 PPI: 8

Results for COc1ccc(N(C(=O)CCl)C(C(=O)NCCc2ccccc2)c2cccs2)cc1Cl (centres undefined) ?
FN deposit inh: 34*; ERp5 inh: 5; AF4-AF9 inh: 6; FGF22 binding: 0; PDI turbidity: 4; ARNT TACC3 PPI: -9

How did C[C@@H]1CCCCO[C@H](CN(C)C(=O)Nc2ccc(F)cc2)[C@@H](C)CN([C@H](C)CO)C(=O)c2cc(NS(C)(=O)=O)ccc2O1 do in these assays?
ERp5 inh: 1; AF4-AF9 inh: -1; FGF22 binding: 0; ARNT TACC3 PPI: -1

How did Cc1cccc(NC(=O)CNC(=O)COc2ccc(C(=O)c3ccc(F)cc3)cc2)c1C do in these assays?
FN deposit inh: 12; PDI turbidity: -10; ARNT TACC3 PPI: -11

How did CCN(CC)S(=O)(=O)c1cc(NC(=O)c2ccc(-n3cncn3)c([N+](=O)[O-])c2)ccc1C do in these assays?
FN deposit inh: -7; ERp5 inh: 25*; AF4-AF9 inh: 4; FGF22 binding: 0; PDI turbidity: -5; ARNT TACC3 PPI: 10

What do the screens show for `S=C(NN=Cc1ccccn1)N(Cc1ccccn1)Cc1ccccn1`?
FN deposit inh: 8; ERp5 inh: 4; AF4-AF9 inh: 11; FGF22 binding: 0; PDI turbidity: -3; ARNT TACC3 PPI: 59*

What do the screens show for `COc1ccc([N+](=O)[O-])cc1NS(=O)(=O)c1cc(C(=O)N2CCN(C)CC2)ccc1OC`?
FN deposit inh: 5; ERp5 inh: 0; AF4-AF9 inh: -1; FGF22 binding: 0; PDI turbidity: 6; ARNT TACC3 PPI: -4

Results for O=S(=O)(c1ccccc1)N1[C@@H]2CNC[C@H]1C2c1ccc(/C=C/c2ccccc2)cc1 (some centres undefined) ?
FN deposit inh: 0; ERp5 inh: 2; AF4-AF9 inh: -2

Results for Cc1ccc(S(=O)(=O)N(C)C[C@H]2Oc3c(NC(=O)c4cc(C)nn4C)cccc3C(=O)N([C@@H](C)CO)C[C@@H]2C)cc1 ?
ERp5 inh: 8; AF4-AF9 inh: -15; FGF22 binding: 0

How did CC1CCC/C(=C\c2ccc(O)cc2)C1=O (centres undefined) do in these assays?
FN deposit inh: 18; ERp5 inh: 3; AF4-AF9 inh: 3; FGF22 binding: 0; PDI turbidity: 2; ARNT TACC3 PPI: 4

Results for Cc1ccc(/C=N/NC(=O)c2cc(-c3cccnc3)nc3ccccc23)cc1 ?
FN deposit inh: 13; ERp5 inh: 4; AF4-AF9 inh: -1; FGF22 binding: 43*; PDI turbidity: 0; ARNT TACC3 PPI: 1
